Active and inactive are the calls of the source. No cut-off for these calls is given here.
Experiments:
[1] = molecular target: Serine/threonine-protein kinase 38 (Homo sapiens) (UniProt Q15208); test: Inhibition of NDR1 in human SKCO1 cells at 1 uM after 4 hrs using biotin labeled DIKPDNLLLDSK probe by mass-spectrometric analysis relative to control; type: cell-based
[2] = molecular target: Dual specificity mitogen-activated protein kinase kinase 2 (Homo sapiens) (UniProt P36507); test: Inhibition of full length human MEK2 (1 to 400 residues) expressed in mammalian expression system assessed as enzyme activity at 10 uM by KINOMEScan assay relative to control; set-up: scale not given: the % may be the effect or the level left
Sequence of Dual specificity mitogen-activated protein kinase kinase 2 (Homo sapiens) (P36507 whole entry, the tested form may be a part): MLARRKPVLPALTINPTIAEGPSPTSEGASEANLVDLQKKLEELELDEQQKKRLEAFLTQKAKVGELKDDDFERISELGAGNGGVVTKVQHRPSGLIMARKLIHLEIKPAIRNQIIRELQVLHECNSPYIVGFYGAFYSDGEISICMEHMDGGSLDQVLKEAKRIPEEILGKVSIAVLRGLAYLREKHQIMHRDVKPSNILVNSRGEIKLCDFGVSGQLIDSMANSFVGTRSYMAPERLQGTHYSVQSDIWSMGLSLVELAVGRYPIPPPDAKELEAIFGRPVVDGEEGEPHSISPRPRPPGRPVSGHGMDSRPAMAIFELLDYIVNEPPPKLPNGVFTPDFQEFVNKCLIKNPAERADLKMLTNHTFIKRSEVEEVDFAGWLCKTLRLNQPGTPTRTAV
Procedure, shortened: (§1)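 In vitro ATP-site competition binding assay (KinomeScan) across a panel of 456 kinases. Compound was tested at 1 and 10 μM. The read-out is the binding inhibition score relative to control.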

[3] = molecular target: Vascular endothelial growth factor receptor 2 (Homo sapiens) (UniProt P35968); test: Inhibition of human VEGFR2 (787 to 1253 residues) expressed in mammalian expression system assessed as enzyme activity at 1 uM by KINOMEScan assay relative to control; set-up: scale not given: the % may be the effect or the level left
Procedure, shortened: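 In vitro ATP-site competition binding assay across a panel of 456 kinases, with compound tested at 1 and 10 μM.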

[4] = molecular target: Activin receptor type-1 (Homo sapiens) (UniProt Q04771); test: Inhibition of human ACVR1 (188 to 509 residues) expressed in bacterial expression system assessed as enzyme activity at 1 uM by KINOMEScan assay relative to control; set-up: scale not given: the % may be the effect or the level left; procedure, shortened: as §1
Sequence of Activin receptor type-1 (Homo sapiens) (Q04771 whole entry, the tested form may be a part): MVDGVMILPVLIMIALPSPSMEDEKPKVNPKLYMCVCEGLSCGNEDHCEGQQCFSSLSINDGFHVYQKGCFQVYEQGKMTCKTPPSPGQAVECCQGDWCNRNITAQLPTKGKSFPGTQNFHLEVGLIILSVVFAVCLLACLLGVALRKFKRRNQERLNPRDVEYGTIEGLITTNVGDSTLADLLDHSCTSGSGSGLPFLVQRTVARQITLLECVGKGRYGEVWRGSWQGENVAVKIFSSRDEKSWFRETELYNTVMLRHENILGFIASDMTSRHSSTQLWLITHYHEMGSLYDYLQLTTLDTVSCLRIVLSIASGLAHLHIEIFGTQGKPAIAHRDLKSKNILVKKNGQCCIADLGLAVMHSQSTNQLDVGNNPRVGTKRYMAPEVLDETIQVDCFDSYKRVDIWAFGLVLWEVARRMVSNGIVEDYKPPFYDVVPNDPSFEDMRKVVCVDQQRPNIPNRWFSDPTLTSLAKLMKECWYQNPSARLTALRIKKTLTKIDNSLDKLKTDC

[5] = molecular target: MAP kinase-activated protein kinase 5 (Homo sapiens) (UniProt Q8IW41); test: Binding affinity to MAPKAPK5 in human NCI-H358 cells at 1 uM by mass spectrometry based pull down assay; type: cell-based
[6] = molecular target: StAR-related lipid transfer protein 7, mitochondrial (Homo sapiens) (UniProt Q9NQZ5); test: Binding affinity to STARD7 in human NCI-H23 cells at 1 uM by mass spectrometry based pull down assay; type: cell-based
[7] = molecular target: Cysteine and glycine-rich protein 1 (Homo sapiens) (UniProt P21291); test: Binding affinity to CSRP1 in human NCI-H23 cells at 1 uM by mass spectrometry based pull down assay; type: cell-based
Sequence of Cysteine and glycine-rich protein 1 (Homo sapiens) (P21291 whole entry): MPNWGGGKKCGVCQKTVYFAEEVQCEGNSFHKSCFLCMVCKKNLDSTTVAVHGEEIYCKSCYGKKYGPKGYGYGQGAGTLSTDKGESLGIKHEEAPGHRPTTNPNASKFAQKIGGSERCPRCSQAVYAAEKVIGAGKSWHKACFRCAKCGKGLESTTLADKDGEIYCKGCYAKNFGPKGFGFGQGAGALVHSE

[8] = molecular target: Thioredoxin reductase 1, cytoplasmic (Homo sapiens) (UniProt Q16881); test: Binding affinity to TXNRD1 in human NCI-H358 cells at 1 uM by mass spectrometry based pull down assay; type: cell-based
[9] = molecular target: AP-2 complex subunit alpha-1 (Homo sapiens) (UniProt O95782); test: Binding affinity to AP2A1 in human NCI-H358 cells at 1 uM by mass spectrometry based pull down assay; type: cell-based
[10] = molecular target: Small ribosomal subunit protein uS2 (Homo sapiens) (UniProt P08865); test: Binding affinity to RPSA in human NCI-H23 cells at 1 uM by mass spectrometry based pull down assay; type: cell-based
[11] = molecular target: Pyruvate dehydrogenase E1 component subunit beta, mitochondrial (Homo sapiens) (UniProt P11177); test: Binding affinity to PDHB in human NCI-H358 cells at 1 uM by mass spectrometry based pull down assay; type: cell-based
Sequence of Pyruvate dehydrogenase E1 component subunit beta, mitochondrial (Homo sapiens) (P11177 whole entry): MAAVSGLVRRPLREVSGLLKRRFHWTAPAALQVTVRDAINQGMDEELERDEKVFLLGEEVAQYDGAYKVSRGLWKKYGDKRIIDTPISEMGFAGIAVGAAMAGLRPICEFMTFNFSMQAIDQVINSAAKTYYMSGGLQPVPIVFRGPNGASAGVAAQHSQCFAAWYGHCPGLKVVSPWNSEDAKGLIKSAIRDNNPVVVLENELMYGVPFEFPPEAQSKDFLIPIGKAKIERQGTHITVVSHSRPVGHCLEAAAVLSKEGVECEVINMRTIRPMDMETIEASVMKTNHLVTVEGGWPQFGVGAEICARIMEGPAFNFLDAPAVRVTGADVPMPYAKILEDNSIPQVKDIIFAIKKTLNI

[12] = molecular target: Aldehyde dehydrogenase family 16 member A1 (Homo sapiens) (UniProt Q8IZ83); test: Binding affinity to ALDH16A1 in human NCI-H23 cells at 1 uM by mass spectrometry based pull down assay; type: cell-based
Procedure, shortened: (§2)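 NCI-H23 or NCI-H358 cells were grown and lysed. Lysates were incubated overnight at 4 °C with 1 μM biotinylated covalent probe or DMSO, then pulled down on streptavidin beads. Proteins were run on polyacrylamide gels and stained with Coomassie. Bands were excised, digested and identified by mass spectrometry.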

[13] = molecular target: Vesicle-trafficking protein SEC22b (Homo sapiens) (UniProt O75396); test: Binding affinity to SEC22B in human NCI-H358 cells at 1 uM by mass spectrometry based pull down assay; type: cell-based
Sequence of Vesicle-trafficking protein SEC22b (Homo sapiens) (O75396 whole entry, the tested form may be a part): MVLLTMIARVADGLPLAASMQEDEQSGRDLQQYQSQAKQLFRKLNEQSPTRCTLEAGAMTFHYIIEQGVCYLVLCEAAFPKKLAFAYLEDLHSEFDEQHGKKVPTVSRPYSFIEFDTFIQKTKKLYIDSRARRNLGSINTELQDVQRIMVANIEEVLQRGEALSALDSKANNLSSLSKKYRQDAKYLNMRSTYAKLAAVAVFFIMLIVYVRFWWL

[14] = molecular target: TBC1 domain family member 15 (Homo sapiens) (UniProt Q8TC07); test: Binding affinity to TBC1D15 in human NCI-H358 cells at 1 uM by mass spectrometry based pull down assay; type: cell-based
[15] = molecular target: Proteasome adapter and scaffold protein ECM29 (Homo sapiens) (UniProt Q5VYK3); test: Binding affinity to KIAA0368 in human NCI-H358 cells at 1 uM by mass spectrometry based pull down assay; type: cell-based
[16] = molecular target: Low molecular weight phosphotyrosine protein phosphatase (Homo sapiens) (UniProt P24666); test: Binding affinity to ACP1 in human NCI-H358 cells at 1 uM by mass spectrometry based pull down assay; type: cell-based; procedure, shortened: as §2
Sequence of Low molecular weight phosphotyrosine protein phosphatase (Homo sapiens) (P24666 whole entry): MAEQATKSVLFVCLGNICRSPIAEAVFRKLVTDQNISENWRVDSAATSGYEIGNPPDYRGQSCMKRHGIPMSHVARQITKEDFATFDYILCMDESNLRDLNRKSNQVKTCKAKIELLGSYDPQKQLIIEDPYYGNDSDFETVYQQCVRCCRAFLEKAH

[17] = molecular target: T1, 80S Ribosome (Homo sapiens) (UniProt P08865+P42677+P62753+P15880+P23396+P61247+P62701+P22090+P46782+P62081+P62241+P46781+P46783+P62280+P25398+P62277+P62263+P62841+P62244+P62249+P08708+P62269+P39019+P60866+P63220+P62266+P62847+P62851+P62854+P62979+P62857+P62273+P62861+P39023+P36578+P46777+Q02878+P18124+P62424+P62917+P32969+P27635+P62906+P62913+P30050+P26373+P40429+P50914+P61313+P18621+Q07020+Q02543+P84098+P46778+P35268+P62829+P62750+P83731+P61254+P61353+P46776+P46779+P47914+P62888+P62899+P62910+P49207+P42766+P18077+Q9Y3U8+P83881+P61927+P61513+P63173+P62891+P62945+P05388+P05386); test: Binding affinity to RPS10 in human NCI-H23 cells at 1 uM by mass spectrometry based pull down assay; type: cell-based
[18] = molecular target: Tyrosine-protein kinase Yes (Homo sapiens) (UniProt P07947); test: Binding affinity to YES1 in human NCI-H358 cells at 1 uM by mass spectrometry based pull down assay; type: cell-based
[19] = molecular target: Bridging integrator 3 (Homo sapiens) (UniProt Q9NQY0); test: Binding affinity to BIN3 in human NCI-H23 cells at 1 uM by mass spectrometry based pull down assay; type: cell-based
[20] = molecular target: T1, 80S Ribosome (Homo sapiens); test: Binding affinity to RPS24 in human NCI-H23 cells at 1 uM by mass spectrometry based pull down assay; type: cell-based
[21] = molecular target: A-kinase anchor protein 12 (Homo sapiens) (UniProt Q02952); test: Binding affinity to AKAP12 in human NCI-H23 cells at 1 uM by mass spectrometry based pull down assay; type: cell-based; procedure, shortened: as §2
Sequence of A-kinase anchor protein 12 (Homo sapiens) (Q02952 whole entry): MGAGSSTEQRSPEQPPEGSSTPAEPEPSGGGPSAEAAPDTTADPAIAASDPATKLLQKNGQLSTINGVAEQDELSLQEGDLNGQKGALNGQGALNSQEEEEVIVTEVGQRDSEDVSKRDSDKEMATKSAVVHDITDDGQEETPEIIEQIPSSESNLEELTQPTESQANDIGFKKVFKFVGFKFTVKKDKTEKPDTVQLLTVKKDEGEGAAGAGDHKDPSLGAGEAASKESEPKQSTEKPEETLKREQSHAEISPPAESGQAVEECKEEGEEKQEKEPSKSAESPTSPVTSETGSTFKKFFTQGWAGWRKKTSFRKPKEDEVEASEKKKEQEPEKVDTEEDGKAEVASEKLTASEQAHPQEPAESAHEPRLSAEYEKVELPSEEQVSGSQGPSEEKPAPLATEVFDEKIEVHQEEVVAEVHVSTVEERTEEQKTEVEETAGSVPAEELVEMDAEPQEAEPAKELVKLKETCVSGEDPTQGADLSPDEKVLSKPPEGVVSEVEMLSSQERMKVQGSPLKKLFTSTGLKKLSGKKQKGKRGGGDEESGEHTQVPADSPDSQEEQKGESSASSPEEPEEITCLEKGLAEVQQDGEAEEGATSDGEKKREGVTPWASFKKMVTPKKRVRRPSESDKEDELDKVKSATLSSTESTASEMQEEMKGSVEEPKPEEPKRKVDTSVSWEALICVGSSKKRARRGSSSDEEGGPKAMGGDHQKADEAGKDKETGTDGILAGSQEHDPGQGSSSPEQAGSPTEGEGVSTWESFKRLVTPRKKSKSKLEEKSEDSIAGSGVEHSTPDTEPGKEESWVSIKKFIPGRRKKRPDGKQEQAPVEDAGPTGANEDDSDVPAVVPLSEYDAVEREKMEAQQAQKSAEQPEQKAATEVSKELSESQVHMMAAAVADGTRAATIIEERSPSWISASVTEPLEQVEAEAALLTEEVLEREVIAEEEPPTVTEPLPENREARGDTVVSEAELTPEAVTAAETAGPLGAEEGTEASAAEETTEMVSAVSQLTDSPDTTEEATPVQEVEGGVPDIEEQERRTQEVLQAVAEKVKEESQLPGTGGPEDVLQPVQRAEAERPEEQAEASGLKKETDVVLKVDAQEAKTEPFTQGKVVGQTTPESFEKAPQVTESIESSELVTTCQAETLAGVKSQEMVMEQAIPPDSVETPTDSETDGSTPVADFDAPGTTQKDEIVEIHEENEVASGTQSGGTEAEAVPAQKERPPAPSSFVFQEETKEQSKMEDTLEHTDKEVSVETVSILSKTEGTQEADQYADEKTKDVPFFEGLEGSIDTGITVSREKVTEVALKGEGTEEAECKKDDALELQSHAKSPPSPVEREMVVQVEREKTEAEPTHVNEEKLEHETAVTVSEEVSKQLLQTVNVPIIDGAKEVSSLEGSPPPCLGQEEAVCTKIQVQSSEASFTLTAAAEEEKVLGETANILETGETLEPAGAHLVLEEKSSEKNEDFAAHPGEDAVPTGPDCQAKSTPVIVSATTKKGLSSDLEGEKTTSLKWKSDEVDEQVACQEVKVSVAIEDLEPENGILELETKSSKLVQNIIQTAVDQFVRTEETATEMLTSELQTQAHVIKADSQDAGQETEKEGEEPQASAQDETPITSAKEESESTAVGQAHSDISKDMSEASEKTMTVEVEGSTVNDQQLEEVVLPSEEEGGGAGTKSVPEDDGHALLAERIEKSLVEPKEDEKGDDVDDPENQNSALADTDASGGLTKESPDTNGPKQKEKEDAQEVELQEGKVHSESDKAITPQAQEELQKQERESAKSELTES

[22] = molecular target: Aldehyde dehydrogenase family 3 member A2 (Homo sapiens) (UniProt P51648); test: Binding affinity to ALDH3A2 in human NCI-H358 cells at 1 uM by mass spectrometry based pull down assay; type: cell-based
[23] = molecular target: Clathrin light chain A (Homo sapiens) (UniProt P09496); test: Binding affinity to CLTA in human NCI-H358 cells at 1 uM by mass spectrometry based pull down assay; type: cell-based
[24] = molecular target: Kinesin-like protein KIF1A (Homo sapiens) (UniProt Q12756); test: Binding affinity to KIF1A in human NCI-H23 cells at 1 uM by mass spectrometry based pull down assay; type: cell-based
[25] = molecular target: Hepatocyte growth factor receptor (Homo sapiens) (UniProt P08581); test: Inhibition of MET in human SKCO1 cells at 1 uM after 4 hrs using biotin labeled TGAKLPVK probe by mass-spectrometric analysis relative to control; type: cell-based
Sequence of Hepatocyte growth factor receptor (Homo sapiens) (P08581 whole entry): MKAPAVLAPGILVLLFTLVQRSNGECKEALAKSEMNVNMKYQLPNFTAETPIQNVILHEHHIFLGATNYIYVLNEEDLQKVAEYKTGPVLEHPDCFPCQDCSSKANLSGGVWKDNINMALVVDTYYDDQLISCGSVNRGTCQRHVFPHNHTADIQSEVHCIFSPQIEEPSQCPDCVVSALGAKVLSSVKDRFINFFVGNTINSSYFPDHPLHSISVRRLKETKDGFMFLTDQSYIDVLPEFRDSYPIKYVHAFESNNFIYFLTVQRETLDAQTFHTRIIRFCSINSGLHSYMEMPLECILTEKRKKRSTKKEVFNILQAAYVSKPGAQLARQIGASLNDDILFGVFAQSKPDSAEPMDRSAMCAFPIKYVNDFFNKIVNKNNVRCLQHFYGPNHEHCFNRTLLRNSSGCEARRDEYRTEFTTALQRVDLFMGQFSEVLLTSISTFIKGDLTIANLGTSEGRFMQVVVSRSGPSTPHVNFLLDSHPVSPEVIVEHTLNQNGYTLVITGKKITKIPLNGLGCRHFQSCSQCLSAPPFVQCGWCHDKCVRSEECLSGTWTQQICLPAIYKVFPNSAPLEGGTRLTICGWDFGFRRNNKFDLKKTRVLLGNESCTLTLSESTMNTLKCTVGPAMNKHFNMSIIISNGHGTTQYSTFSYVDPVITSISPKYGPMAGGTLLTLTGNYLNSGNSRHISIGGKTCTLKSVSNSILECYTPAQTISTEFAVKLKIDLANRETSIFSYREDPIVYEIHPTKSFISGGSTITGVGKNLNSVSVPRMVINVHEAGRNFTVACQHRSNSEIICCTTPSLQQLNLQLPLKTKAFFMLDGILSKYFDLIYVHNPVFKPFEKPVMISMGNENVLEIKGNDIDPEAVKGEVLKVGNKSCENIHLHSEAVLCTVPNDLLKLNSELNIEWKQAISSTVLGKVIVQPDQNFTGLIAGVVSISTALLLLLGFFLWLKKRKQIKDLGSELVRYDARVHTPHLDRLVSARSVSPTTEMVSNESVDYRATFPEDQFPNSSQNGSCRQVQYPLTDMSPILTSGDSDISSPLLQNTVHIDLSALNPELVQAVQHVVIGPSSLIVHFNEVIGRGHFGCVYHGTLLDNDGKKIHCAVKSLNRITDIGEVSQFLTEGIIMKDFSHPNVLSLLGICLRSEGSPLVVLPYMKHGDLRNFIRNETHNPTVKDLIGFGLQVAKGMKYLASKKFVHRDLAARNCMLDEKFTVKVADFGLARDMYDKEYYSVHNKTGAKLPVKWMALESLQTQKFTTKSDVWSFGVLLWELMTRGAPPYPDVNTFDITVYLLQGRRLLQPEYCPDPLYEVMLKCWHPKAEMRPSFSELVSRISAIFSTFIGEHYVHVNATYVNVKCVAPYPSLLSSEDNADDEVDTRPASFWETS

C=CC(=O)Nc1ccccc1Nc1nc(Nc2ccc(N3CCN(C)CC3)cc2)ncc1Cl
inhibition [1]: -4.9%

COc1cc(O)c2c(c1)/C=C/C[C@H](O)[C@H](O)C(=O)/C=C\C[C@H](C)OC2=O
Activity [2]: 0.05%
Activity [3]: 78%
Activity [4]: 21%

C=CC(=O)Nc1ccccc1Nc1nc(Nc2ccc(N3CCN(CCOCCOCCOCCNC(=O)CCCC[C@@H]4SC[C@@H]5NC(=O)N[C@@H]54)CC3)cc2)ncc1Cl
Activity [5]: Active
Activity [6]: Active
Activity [7]: Active
Activity [8]: Active
Activity [9]: Active
Activity [10]: Active
Activity [11]: Active
Activity [12]: Active
Activity [13]: Active
Activity [14]: Active
Activity [15]: Active
Activity [16]: Active
Activity [17]: Active
Activity [18]: Active
Activity [19]: Active
Activity [20]: Active
Activity [21]: Active
Activity [22]: Active
Activity [23]: Active
Activity [24]: Active

C=CC(=O)Nc1ccccc1Oc1nc(Nc2cnn(CCOC)c2)ncc1Cl
inhibition [25]: -1.9%

Reference: ChEMBL document CHEMBL4118021, “Studies of TAK1-centered polypharmacology with novel covalent TAK1 inhibitors” (Bioorg Med Chem, 2017)
